T cruzi HTS: blocks T. cruzi growth inside host cells | AID 651903 | activity score (inhibition), % at 5.01 µM | hit rate 4.9% among 22,000 | intracellular Trypanosoma cruzi in host cells, plate reader; in the data active = activity score above about 55%; inconclusive = no clear call, values can overlap the other calls;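 note: parasites and compound incubated about four days before reading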
INS-1E rescue: preserves ATP levels in cytokine-treated INS-1E cells | hit rate 0.1% among 20,000 | protection from cytokine-induced ATP loss, % at 10 µM | INS-1E cytokine-induced death, ATP luminescence, 48 h; normalised: neutral wells 0, positive control 100 | AID 488910;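 active = mean replicate protection from cytokine-induced ATP loss at least 50% and at least 75% of replicates each reaching 50%; inconclusive = meets only one of the two criteria, mean or replicate share; inactive = fails both the mean and replicate share criteria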
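assay system = INS-1E rat insulinoma cells | amount = 8000 cells per well | medium = phenol-red-free RPMI with 5% fetal bovine serum | doses = one compound concentration, pin transfer | timing = 48 h cytokine plus compound treatment, 10 min reagent incubation | also added = IL-1β, TNF-α and IFN-γ cytokine mix | signal = CellTiter-Glo luminescence measuring cellular ATP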
A1 apoptosis 2: compounds inhibiting A1, read as caspase activation. MEF A1-2A-BIM cells, caspase-Glo luminescence, 3 h; percent of clofoctol response, DMSO zero. caspase activation, % (concentration not given with the values). 24,000 tested, under 10 active. AID 2465; in the data active = caspase activation above about 5.9%; inconclusive = no clear call, values can overlap the other calls; inactive = below about 2.2%
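System: mouse embryonic fibroblasts co-expressing A1 and BIM (A1-2A-BIM), primed for A1 dependence; amount: 2500 cells/well; doses: 50 nL pinned compound; schedule: cells settled overnight, compound exposure 3 h at 37 °C, 5% CO2; detection: Caspase-Glo 3/7 luminescence, 1 h at room temperature; read-out: Caspase-3/7 activation, seen as rise in luminescence signal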
Of the large screens only hits and unclear results are named; the others gave an inactive call. The entries come from a sample that favours hits as a whole.

C[C@@H]1CN([C@H](C)CO)C(=O)c2cc(NC(=O)Nc3cccc4ccccc34)ccc2O[C@@H]1CN(C)Cc1ccc(Oc2ccccc2)cc1	none (no result: A1 apoptosis 2)
COc1ccc(NC(=O)Nc2ccc3c(c2)C(=O)N([C@H](C)CO)C[C@H](C)[C@@H](CN(C)CC2CCCCC2)OCCCC[C@@H](C)O3)cc1	T cruzi HTS 76.0 (no result: A1 apoptosis 2)
C[C@@H]1CCCCO[C@H](CN(C)CC2CCCCC2)[C@H](C)CN([C@H](C)CO)C(=O)c2cc(NC(=O)Nc3ccc(C(F)(F)F)cc3)ccc2O1	none (no result: T cruzi HTS, INS-1E rescue)
C[C@H](CO)N1C[C@H](C)[C@@H](CN(C)Cc2ccc(C(=O)Nc3ccccc3N)cc2)Oc2c(NS(=O)(=O)c3ccccc3)cccc2C1=O	none
C[C@H]1CN([C@@H](C)CO)C(=O)c2cc(NC(=O)Nc3cccc4ccccc34)ccc2O[C@H]1CN(C)Cc1ccc(-c2ccccc2)cc1	none (no result: INS-1E rescue)
O=C(N/N=C/c1cccc(B(O)O)c1)c1ccccc1O	none
C[C@H]1CN([C@@H](C)CO)C(=O)c2cccc(NC(=O)c3nc4ccccc4s3)c2O[C@H]1CN(C)Cc1ccc2c(c1)OCO2	T cruzi HTS 57.3 (no result: A1 apoptosis 2)
NC(=O)COc1ccc(/C=N/NC(=O)c2ccccn2)cc1	none
C[C@@H]1CN([C@H](C)CO)C(=O)c2cccc(NC(=O)c3nc4ccccc4s3)c2O[C@@H]1CN(C)C(=O)Nc1ccc(C(F)(F)F)cc1	none (no result: A1 apoptosis 2)
Cc1noc(C)c1S(=O)(=O)Nc1ccc2c(c1)CC(=O)N([C@@H](C)CO)C[C@@H](C)[C@@H](CN(C)Cc1ccc(C(=O)Nc3ccccc3N)cc1)O2	T cruzi HTS 71.0 (no result: A1 apoptosis 2)
O=C(O)CCCCCC(=O)N=NC=C1C=CN(O)C=C1	none
O=C1O[C@H](c2ccccc2)[C@H](c2ccccc2)N2[C@H]1[C@@H](C(=O)NC[C@H](O)c1ccccc1)[C@]1(C(=O)Nc3ccccc31)[C@H]2c1ccccc1OCCO	none (no result: T cruzi HTS, INS-1E rescue)
O=C(NO)c1ccc(C(=O)N/N=C/c2ccc(O)c(O)c2)cc1	none (no result: A1 apoptosis 2)
C[C@@H]1CCCCO[C@H](CN(C)CC2CCCCC2)[C@@H](C)CN([C@H](C)CO)C(=O)c2cc(NC(=O)Nc3ccc4c(c3)OCO4)ccc2O1	T cruzi HTS 79.3 (no result: A1 apoptosis 2)
O=C(N/N=C/C1=CCCCC1)c1ccccc1O	none
O=C(NO)c1cccc(C(=O)N/N=C/c2cccc(OCCO)c2)c1	none
COc1ccc(/C=N/NC(=O)CCCCCCC(=O)O)c(O)c1	none (no result: A1 apoptosis 2)
Cc1noc(C)c1S(=O)(=O)Nc1ccc2c(c1)CC(=O)N([C@H](C)CO)C[C@@H](C)[C@@H](CN(C)Cc1ccc(C(=O)Nc3ccccc3N)cc1)O2	T cruzi HTS 69.0
Cc1noc(C)c1S(=O)(=O)Nc1cccc2c1O[C@H](CN(C)S(=O)(=O)c1ccccc1)[C@H](C)CN([C@H](C)CO)C2=O	T cruzi HTS 65.4 (no result: A1 apoptosis 2)
COc1ccc(NC(=O)Nc2cccc3c2O[C@H](CN(C)Cc2ccc(Cl)c(Cl)c2)[C@H](C)CN([C@H](C)CO)C3=O)cc1	none (no result: A1 apoptosis 2)
C[C@H](CO)N1C[C@H](C)[C@@H](CN(C)C(=O)Nc2ccc(C(F)(F)F)cc2)Oc2c(NC(=O)c3nc4ccccc4s3)cccc2C1=O	T cruzi HTS 57.7
C[C@@H]1CCCCO[C@@H](CN(C)Cc2ccc(C(=O)Nc3ccccc3N)cc2)[C@@H](C)CN([C@H](C)CO)C(=O)c2cc(N(C)C)ccc2O1	none (no result: T cruzi HTS, INS-1E rescue)
COc1ccc(Br)cc1/C=N/NC(=O)c1cccc(C(=O)NO)c1	none
C[C@@H]1CCCCO[C@H](CN(C)CC2CCCCC2)[C@@H](C)CN([C@H](C)CO)C(=O)c2cc(NC(=O)Nc3ccc(C(F)(F)F)cc3)ccc2O1	T cruzi HTS 70.3
Cc1noc(C)c1S(=O)(=O)Nc1ccc2c(c1)C(=O)N([C@@H](C)CO)C[C@H](C)[C@@H](CN(C)Cc1ccc(C(F)(F)F)cc1)O2	T cruzi HTS 64.8 (no result: A1 apoptosis 2)
COc1ccc(NC(=O)Nc2ccc3c(c2)CC(=O)N([C@@H](C)CO)C[C@H](C)[C@H](CN(C)Cc2ccc(Cl)c(Cl)c2)O3)cc1	T cruzi HTS 64.4 (no result: A1 apoptosis 2)
CCCCCCC/C=N/NC(=O)CCCCCCC(=O)OC	none
COc1ccc(S(=O)(=O)Nc2ccc3c(c2)CC(=O)N([C@@H](C)CO)C[C@H](C)[C@@H](CN(C)Cc2ccc(C(=O)Nc4ccccc4N)cc2)O3)cc1	T cruzi HTS 57.7
Cc1ccc(S(=O)(=O)N(C)C[C@H]2Oc3c(NC(=O)c4ccc(-c5nccs5)cc4)cccc3C(=O)N([C@@H](C)CO)C[C@H]2C)cc1	none (no result: A1 apoptosis 2)
O=C(N/N=C/c1cccc(Br)c1)c1ccccc1O	none
Cc1nnc(Sc2ccc(/C=N/NC(=O)CCCCC(=O)NO)o2)n1C	none
Cc1noc(C)c1S(=O)(=O)Nc1cccc2c1O[C@@H](CN(C)S(=O)(=O)c1ccccc1)[C@@H](C)CN([C@H](C)CO)C2=O	none
O=C(CCCCCCC(=O)Nc1ccccc1O)N/N=C/c1coc2ccccc2c1=O	none (no result: A1 apoptosis 2)
C[C@H]1CN([C@@H](C)CO)C(=O)c2cccc(NC(=O)c3nc4ccccc4s3)c2O[C@H]1CN(C)Cc1ccc(Cl)c(Cl)c1	T cruzi HTS inconclusive (no result: A1 apoptosis 2)
CC(=O)Nc1ccc(C(=O)Nc2ccccc2[N+](=O)[O-])cc1	none (no result: T cruzi HTS, INS-1E rescue)
O=C(O)CCCCCCC(=O)N/N=C/c1ccc[nH]1	none (no result: A1 apoptosis 2)
C=CCNC(=O)[C@H]1[C@@H]2C(=O)O[C@@H](c3ccccc3)[C@@H](c3ccccc3)N2[C@@H](c2ccc(O)cc2)[C@]12C(=O)Nc1ccc(C#CC3(O)CCCCCC3)cc12	none (no result: T cruzi HTS, INS-1E rescue)
Cc1noc(C)c1S(=O)(=O)Nc1ccc2c(c1)CC(=O)N([C@@H](C)CO)C[C@@H](C)[C@@H](CN(C)Cc1ccc(C(F)(F)F)cc1)O2	none
C[C@H]1CN([C@@H](C)CO)C(=O)Cc2cc(NC(=O)Nc3ccc(F)cc3)ccc2O[C@@H]1CN(C)Cc1ccc(Cl)c(Cl)c1	T cruzi HTS inconclusive (no result: A1 apoptosis 2)
C[C@@H]1CN([C@@H](C)CO)C(=O)c2cccc(NC(=O)Nc3ccccc3)c2O[C@H]1CN(C)Cc1ccc(Cl)c(Cl)c1	T cruzi HTS 58.9 (no result: A1 apoptosis 2)
C[C@H](CO)N1C[C@H](C)[C@H](CN(C)Cc2ccc3c(c2)OCO3)Oc2c(NC(=O)c3nc4ccccc4s3)cccc2C1=O	T cruzi HTS 77.4
C[C@H](CO)N1C[C@H](C)[C@H](CN(C)Cc2ccc(C(=O)O)cc2)Oc2c(NC(=O)Nc3ccc(C(F)(F)F)cc3)cccc2C1=O	none
COc1ccc(NC(=O)Nc2cccc3c2O[C@@H](CN(C)Cc2ccc(Cl)c(Cl)c2)[C@@H](C)CN([C@H](C)CO)C3=O)cc1	T cruzi HTS 58.6 (no result: A1 apoptosis 2)
Cc1ccc(S(=O)(=O)Nc2ccc3c(c2)CC(=O)N([C@@H](C)CO)C[C@@H](C)[C@@H](CN(C)Cc2ccc(C(=O)Nc4ccccc4N)cc2)O3)cc1	T cruzi HTS 63.5
Cc1ccc(S(=O)(=O)N(C)C[C@@H]2Oc3c(NC(=O)c4ccc(-c5nccs5)cc4)cccc3C(=O)N([C@H](C)CO)C[C@@H]2C)cc1	T cruzi HTS 71.1
